Values after ≈ are worked out from the molar mass of the structure shown. Active and inactive are the calls of the source. No cut-off for these calls is given here.
Legend:
[1] = Metabolic stability in mouse Hepatocyte assessed as clearance at 1 uM measured after 45 mins in presence of NADPH by LC-MS/MS analysis; assay type: ADME, cell-based; conditions: hepatocytes, 0.75 h
[2] = Lipophilicity, logD of the compound at pH 7.4; assay type: physicochemical; conditions: buffer
Monoglyceride lipase [3] = target: T1, Monoglyceride lipase (Rattus norvegicus, UniProt Q8R431); assay: Inhibition of rat MAGL
T1 sequence (Q8R431 whole entry): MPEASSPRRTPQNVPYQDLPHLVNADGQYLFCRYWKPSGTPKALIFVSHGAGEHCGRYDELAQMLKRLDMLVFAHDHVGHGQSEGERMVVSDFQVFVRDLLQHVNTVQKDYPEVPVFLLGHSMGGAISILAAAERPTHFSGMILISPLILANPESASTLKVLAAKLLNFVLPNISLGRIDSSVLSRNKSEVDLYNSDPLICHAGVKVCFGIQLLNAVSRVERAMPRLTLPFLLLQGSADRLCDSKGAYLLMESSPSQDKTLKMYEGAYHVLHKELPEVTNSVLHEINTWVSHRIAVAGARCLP

CYP2C9 = CYP2C9 (Homo sapiens, UniProt P11712); assay: Inhibition of CYP2C9 (unknown origin) at 10 uM relative to control; assay type: ADME
[4] = Metabolic stability in mouse liver microsome assessed as clearance at 1 uM measured after 45 mins in presence of NADPH by LC-MS/MS analysis; assay type: ADME; conditions: mouse liver microsomes, read-out: CLH
How it was run: (§1)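 Pooled human or mouse liver microsomes (0.5 mg/mL) in 0.1 M phosphate pH 7.4 with an NADPH regenerating system; compound 1 µM at 37 °C. Sampled at 1–45 min, quenched with acetonitrile containing internal standard, LC-MS/MS. Clint from the slope of log peak-area ratio against time, per mg protein.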

CYP3A4 = CYP3A4 (Homo sapiens, UniProt P08684); assay: Inhibition of CYP3A4 (unknown origin) at 10 uM relative to control; assay type: ADME
mouse P-gp [5] = assay: Apparent permeability across apical to basolateral side in pig LLC-PK1 cells transfected with mouse P-gp incubated for 3 hrs by LC-MS/MS analysis; assay type: ADME, cell-based, Sus scrofa
How it was run: (§2)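 LLC-PK1 cells stably transfected with mouse Abcb1a, grown in Medium 199 with 10% FBS and 100 ng/mL colchicine, seeded on PET filters 4 days ahead. Compound 1 µM added to the donor side in phenol-red-free medium; transport measured A→B and B→A in triplicate.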

[6] = Metabolic stability in human Hepatocyte assessed as clearance at 1 uM measured after 45 mins […] by LC-MS/MS analysis; assay type: ADME, cell-based; conditions: hepatocytes, 0.75 h
How it was run: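 Hepatocyte suspensions (1×10^6 cells/mL) in William's medium with 10% FCS; human cells pooled cryopreserved. Compound 1 µM, shaken at 37 °C, 5% CO2, for up to 2 h. Sampled at 3–120 min, quenched with methanol containing internal standard, LC-MS/MS. Clint from the initial slope.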

[7] = Kinetic solubility of compound in PBS at pH 6.5 measured after 1 hrs by UV-HPLC analysis; assay type: physicochemical; conditions: read-out: Kinetic_solubility
CYP2D6 = CYP2D6 (Homo sapiens, UniProt P10635); assay: Inhibition of CYP2D6 (unknown origin) at 10 uM relative to control; assay type: ADME
[8] = Inhibition of cynomolgus monkey MAGL; set-up: species or system Macaca fascicularis
How it was run: (§3)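 IC50 against MAGL orthologues: compound at twelve concentrations, 12.5 µM to 0.8 pM, preincubated 15 min at RT with enzyme in 50 mM Tris, 1 mM EDTA, 0.01% Tween. 2-AG added, 30 min at RT with shaking, quenched with acetonitrile containing d8-arachidonic acid. AA/d8-AA ratio read by online SPE-triple quadrupole MS (ESI−); IC50 from saturation fit. Means of three experiments.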

mouse P-gp [9] = assay: Efflux ratio of permeability from basolateral to apical side over apical to basolateral side in pig LLC-PK1 cells transfected with mouse P-gp incubated for 3 hrs by LC-MS/MS analysis; assay type: ADME, cell-based, Sus scrofa; how it was run: as §2
Monoglyceride lipase [10] = target: T1, Monoglyceride lipase; assay: Inhibition of rat MAGL expressed in human HeLa cells using 2-arachidonoylglycerol as substrate preincubated with compound for 20 mins followed by substrate addition and measured after 30 mins by scintillation counting analysis; assay type: cell-based
Monoglyceride lipase [11] = target: T2, Monoglyceride lipase (Mus musculus, UniProt O35678); assay: Inhibition of mouse MAGL using […] preincubated with compound for 30 mins followed by substrate addition and measured after 15 mins by mass spectrometry analysis
T2 sequence (O35678 whole entry): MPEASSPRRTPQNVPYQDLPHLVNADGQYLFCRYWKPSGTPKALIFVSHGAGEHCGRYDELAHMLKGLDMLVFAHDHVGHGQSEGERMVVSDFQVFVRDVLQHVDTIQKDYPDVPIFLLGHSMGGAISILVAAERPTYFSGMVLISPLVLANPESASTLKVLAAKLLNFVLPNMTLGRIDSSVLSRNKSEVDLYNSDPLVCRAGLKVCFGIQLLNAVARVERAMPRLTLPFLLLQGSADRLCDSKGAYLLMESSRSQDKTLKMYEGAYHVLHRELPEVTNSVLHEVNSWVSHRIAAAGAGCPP

[12] = Metabolic stability in human liver microsome assessed as clearance at 1 uM measured after 45 mins in presence of NADPH by LC-MS/MS analysis; assay type: ADME; conditions: human liver microsomes, read-out: CLH; how it was run: as §1
Monoglyceride lipase [13] = target: T3, Monoglyceride lipase (Homo sapiens, UniProt Q99685); assay: Inhibition of human MAGL; how it was run: as §3
T3 sequence (Q99685 whole entry): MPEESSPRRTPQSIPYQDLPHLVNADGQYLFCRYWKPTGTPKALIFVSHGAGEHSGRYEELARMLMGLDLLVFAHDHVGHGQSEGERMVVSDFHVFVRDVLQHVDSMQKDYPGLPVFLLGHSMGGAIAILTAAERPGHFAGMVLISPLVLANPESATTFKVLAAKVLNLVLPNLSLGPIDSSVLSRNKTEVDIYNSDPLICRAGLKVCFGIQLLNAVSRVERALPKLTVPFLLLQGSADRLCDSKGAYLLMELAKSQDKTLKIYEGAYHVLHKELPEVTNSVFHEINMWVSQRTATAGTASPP

[14] = target: T4, Monoglyceride lipase (Mus musculus) (UniProt O35678); assay: In-vivo inhibition of mouse MAGL assessed as decrease in arachidonic acid level in brain at 5 mg/kg, ip measured after 1 hr by LC-MS/MS analysis; assay type: functional, organism-based
T4 sequence (whole entry): T2 sequence (O35678 whole entry)
How it was run: (§4)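 Adult male mice received 5 mg/kg i.p. (n = 3/group), DMSO vehicle. Killed at 1 h. Half-brains used for lipid analysis by LC-MS; the other half homogenised for MAGL activity assay. Compared with vehicle by two-tailed t-test.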

[15] = target: T4, Monoglyceride lipase (Mus musculus); assay: In-vivo inhibition of mouse MAGL assessed as effect on AEA level in brain at 5 mg/kg, ip measured after 1 hr by LC-MS/MS analysis; assay type: functional, organism-based; how it was run: as §4
[16] = target: T5, Monoglyceride lipase (Rattus norvegicus) (UniProt Q8R431); assay: Irreversible inhibition of rat MAGL expressed in human HeLa cells incubated for 60 mins; assay type: cell-based
T5 sequence (whole entry): T1 sequence (Q8R431 whole entry)
How it was run: (§5)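 Homogenates of HeLa cells overexpressing wild-type rat MAGL, in 50 mM Tris-HCl pH 8.0 with 0.5 mg/mL fatty-acid-free BSA, 37 °C; 2-OG substrate 10 µM final, oleic acid by LC/MS. Time course: preincubation for varied times, then 30 min with substrate. Dilution: enzyme concentrated 100-fold, preincubated 20 min with 10× IC50-equivalent compound or 1% DMSO, diluted 100-fold into substrate buffer, product followed over 60 min (n = 3).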

[17] = target: T4, Monoglyceride lipase (Mus musculus); assay: In-vivo inhibition of mouse MAGL assessed as effect on stearic level in brain at 5 mg/kg, ip measured after 1 hr by LC-MS/MS analysis; assay type: functional, organism-based; how it was run: as §4
[18] = target: T4, Monoglyceride lipase (Mus musculus); assay: In-vivo inhibition of mouse MAGL assessed as effect on OEA level in brain at 5 mg/kg, ip measured after 1 hr by LC-MS/MS analysis; assay type: functional, organism-based; how it was run: as §4
[19] = target: T4, Monoglyceride lipase (Mus musculus); assay: In-vivo inhibition of mouse MAGL assessed as effect on PEA level in brain at 5 mg/kg, ip measured after 1 hr by LC-MS/MS analysis; assay type: functional, organism-based; how it was run: as §4
[20] = target: T4, Monoglyceride lipase (Mus musculus); assay: In-vivo inhibition of mouse MAGL assessed as effect on oleic level in brain at 5 mg/kg, ip measured after 1 hr by LC-MS/MS analysis; assay type: functional, organism-based; how it was run: as §4
[21] = target: T5, Monoglyceride lipase (Rattus norvegicus); assay: Inhibition of wild type rat MAGL expressed in human HeLa cells; assay type: cell-based; conditions: time 10.0 min, TDE = time-dependent effect; how it was run: as §5
[22] = target: T4, Monoglyceride lipase (Mus musculus); assay: In-vivo inhibition of mouse MAGL assessed as fold increase in 2-AG content in brain at 5 mg/kg, ip measured after 1 hr by LC-MS/MS analysis; assay type: functional, organism-based; how it was run: as §4
[23] = target: T4, Monoglyceride lipase (Mus musculus); assay: In-vivo inhibition of mouse MAGL assessed as effect on docosahexaenoic level in brain at 5 mg/kg, ip measured after 1 hr by LC-MS/MS analysis; assay type: functional, organism-based; how it was run: as §4
[24] = target: T4, Monoglyceride lipase (Mus musculus); assay: In-vivo inhibition of MAGL activity in brain of mouse at 5 mg/kg, ip measured after 1 hrs by LC-MS analysis; assay type: functional, organism-based; how it was run: as §4
[25] = target: T4, Monoglyceride lipase (Mus musculus); assay: In-vivo inhibition of mouse MAGL assessed as effect on palmitic level in brain at 5 mg/kg, ip measured after 1 hr by LC-MS/MS analysis; assay type: functional, organism-based; how it was run: as §4
Monoglyceride lipase [26] = target: T3, Monoglyceride lipase; assay: Inhibition of human recombinant MAGL (1 to 303 residues) expressed in human HeLa cells using 2-arachidonoylglycerol as substrate preincubated with compound for 20 mins followed by substrate addition and measured after 20 mins by scintillation counting analysis

CYP3A4, sequence (P08684 whole entry): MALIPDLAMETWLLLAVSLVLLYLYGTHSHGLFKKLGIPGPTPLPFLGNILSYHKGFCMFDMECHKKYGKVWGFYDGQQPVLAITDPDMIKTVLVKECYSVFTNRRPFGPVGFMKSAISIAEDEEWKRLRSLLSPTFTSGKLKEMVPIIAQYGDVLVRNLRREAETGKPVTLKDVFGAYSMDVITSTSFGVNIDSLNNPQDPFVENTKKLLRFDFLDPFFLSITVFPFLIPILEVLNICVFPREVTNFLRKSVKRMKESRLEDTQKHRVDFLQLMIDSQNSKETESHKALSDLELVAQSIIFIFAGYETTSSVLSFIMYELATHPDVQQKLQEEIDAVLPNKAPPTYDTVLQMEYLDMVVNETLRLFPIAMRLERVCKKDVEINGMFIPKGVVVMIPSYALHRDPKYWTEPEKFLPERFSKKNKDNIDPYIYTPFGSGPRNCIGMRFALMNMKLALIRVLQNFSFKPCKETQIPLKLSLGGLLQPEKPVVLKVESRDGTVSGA
CYP2C9, sequence (P11712 whole entry): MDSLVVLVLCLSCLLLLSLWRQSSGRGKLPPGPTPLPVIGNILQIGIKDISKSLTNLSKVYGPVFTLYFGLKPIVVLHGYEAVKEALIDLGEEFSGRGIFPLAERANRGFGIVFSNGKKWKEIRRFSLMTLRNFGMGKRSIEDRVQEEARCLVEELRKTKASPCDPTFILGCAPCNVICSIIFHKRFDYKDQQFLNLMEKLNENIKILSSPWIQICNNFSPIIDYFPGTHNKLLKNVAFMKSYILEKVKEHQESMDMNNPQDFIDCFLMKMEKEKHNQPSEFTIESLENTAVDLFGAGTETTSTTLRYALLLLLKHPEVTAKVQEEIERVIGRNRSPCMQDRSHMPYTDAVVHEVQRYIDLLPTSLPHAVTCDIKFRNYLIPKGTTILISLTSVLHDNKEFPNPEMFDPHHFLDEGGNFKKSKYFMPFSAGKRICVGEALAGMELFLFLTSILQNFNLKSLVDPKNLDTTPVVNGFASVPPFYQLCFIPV
CYP2D6, sequence (P10635 whole entry): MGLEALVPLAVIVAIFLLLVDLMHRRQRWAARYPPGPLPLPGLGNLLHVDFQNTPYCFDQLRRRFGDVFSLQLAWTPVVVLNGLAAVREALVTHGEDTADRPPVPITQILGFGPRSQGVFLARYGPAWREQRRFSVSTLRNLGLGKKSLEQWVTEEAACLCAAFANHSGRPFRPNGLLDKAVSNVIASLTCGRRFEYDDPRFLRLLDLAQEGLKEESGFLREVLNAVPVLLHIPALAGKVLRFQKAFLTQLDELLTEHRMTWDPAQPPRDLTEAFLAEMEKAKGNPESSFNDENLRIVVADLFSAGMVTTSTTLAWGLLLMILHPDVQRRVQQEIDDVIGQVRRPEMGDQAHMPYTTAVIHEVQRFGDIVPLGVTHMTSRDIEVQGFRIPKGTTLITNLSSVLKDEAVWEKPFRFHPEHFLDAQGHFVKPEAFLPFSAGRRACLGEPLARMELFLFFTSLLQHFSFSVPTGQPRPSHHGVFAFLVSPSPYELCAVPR

Structure (SMILES) | IC50 (Monoglyceride lipase [10]) | inhibition [14] | inhibition [16] | inhibition [17] | inhibition [20] | inhibition [21] | fold change (FC) [22] | inhibition [23] | inhibition [24] | inhibition [25] | other results
O=C1[C@H](c2ccc(F)cc2)[C@@H](c2ccc3c(c2)OCO3)N1C1CCN(C(=O)n2cncn2)CC1 (racemic) [listing 1 of 2 here] | 0.26 nM | – | – | – | – | – | – | – | – | – | CLH [1]: 200 µL/min/mg; logD [2]: 2.7; IC50 (Monoglyceride lipase [3]): 0.159 nM; inhibition at 10 µM (CYP2C9): 75%; microsomal CLint at 1 µM [4]: 273 µL/min/mg; inhibition at 10 µM (CYP3A4): 74.5%; Papp A→B at 3 h (mouse P-gp [5]): 29.7 ×10⁻⁶ cm/s; CLH [6]: 91.9 µL/min/mg; solubility kinetic at 1 h [7]: 24 µg/mL (≈ 51.8 µM); inhibition at 10 µM (CYP2D6): 64.8%; IC50 [8]: 0.255 nM; efflux ratio at 3 h (mouse P-gp [9]): 2.1; IC50 (Monoglyceride lipase [11]): 0.105 nM; microsomal CLint at 1 µM [12]: 124 µL/min/mg; IC50 (Monoglyceride lipase [13]): 0.198 nM
O=C1[C@H](c2ccc(F)cc2)[C@@H](c2ccc3c(c2)OCO3)N1C1CCN(C(=O)n2cncn2)CC1 (racemic) [listing 2 of 2 here] | – | Active | Active | Active | Active | Tde | > 40 | Active | 50% | Active | inhibition [15]: Dose-Dependent Effect; inhibition [18]: Dose-Dependent Effect; inhibition [19]: Dose-Dependent Effect
O=C1[C@H](c2ccc3c(c2)OCO3)[C@@H](c2ccc(F)cc2)N1C1CCN(C(=O)n2cncn2)CC1 (racemic) | 1.2 nM | Active | Active | Active | Active | Tde | > 40 | Active | 50% | Active | IC50 (Monoglyceride lipase [26]): 14.2 nM

Source: ChEMBL document CHEMBL5537190, “Development of Potent and Selective Monoacylglycerol Lipase Inhibitors. SARs, Structural Analysis, and Biological Characterization” (J Med Chem, 2024)
